From PubChem BioAssay AID540295 (The Scripps Research Institute Molecular Screening Center, 2011)
Hit rate of the full screen: of about 360,000 compounds, about 1,700 (0.47%) were called active. The full list was thinned out, with actives kept by preference. A number with no mark means an inactive call.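 How the source made its calls: active means inhibition above its plate's cutoff, the mean of tested wells on that plate plus 3 SD (cut at about 29% in these data); inactive means the rest.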

Target: Melanocortin receptor 4 (Homo sapiens) (UniProt P32245)
Test: blockers of MC4R Gs-cAMP response – cell-based, TR-FRET, antagonist arm of biased-ligand search, primary screen (AID 540295);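 further: 0% = Melanotan II alone and 100% = Melanotan II plus saturating MCL0020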
Conditions: MC4R-expressing cells, MTII-stimulated cAMP, LANCE TR-FRET; at 6.5 µM; active compounds read high
How it was run: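 Assay system: U2OS cells stably expressing human melanocortin 4 receptor (MC4R) / Dosing: 6.5 µM / Timing: compound 30 min, challenge 1 h, detection 1 h / Measured by: Eu-cAMP/anti-cAMP TR-FRET, emission 671 nm / Replicates: singlicate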

Melanocortin receptor 4 (Homo sapiens), sequence (P32245 whole entry, looked up): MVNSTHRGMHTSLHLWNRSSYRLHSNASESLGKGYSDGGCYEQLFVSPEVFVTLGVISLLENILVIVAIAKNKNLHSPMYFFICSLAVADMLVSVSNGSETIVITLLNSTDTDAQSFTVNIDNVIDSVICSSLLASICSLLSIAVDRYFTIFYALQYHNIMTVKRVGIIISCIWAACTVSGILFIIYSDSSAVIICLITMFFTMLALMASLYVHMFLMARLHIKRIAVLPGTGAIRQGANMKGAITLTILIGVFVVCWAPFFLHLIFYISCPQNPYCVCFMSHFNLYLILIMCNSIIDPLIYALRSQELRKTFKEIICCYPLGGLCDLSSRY

SMILES | inhibition
CCn1c2ccccc2c2cc(NC(=O)COC(=O)c3cc(S(=O)(=O)N4CCCCC4)ccc3Cl)ccc21 | -0.18%
CC(=O)c1ccccc1NC(=O)COC(=O)C1COc2ccccc2O1 (stereo unspecified) | 16.3%
COc1ccc(NC2CCCN(C(=O)c3ccccc3-c3ncc[nH]3)C2)cc1 (stereo unspecified) | 4.61%
O=[N+]([O-])c1ccc(Oc2ccc(F)cc2Br)c2ccncc12 | 2.28%
O=C(CSc1c2c(nc3ccc(Cl)cc13)CCCC2)NCc1ccco1 | 11.1%
Cc1ccc(NC(=O)COC(=O)CNC(=O)c2ccc(Cl)cc2Cl)cc1S(=O)(=O)N1CCOCC1 | 31.4% (active)
Cc1ccccc1-n1nnnc1SCCCC(=O)c1ccc(F)cc1 | 0.07%
O=C(CCCOc1ccccc1)NCc1ccco1 | 2.67%
COc1ccccc1C(=O)NC(CCSC)C(=O)NNC(=O)c1csc(N2CCOCC2)n1 (stereo unspecified) | 14.9%
Cc1ccccc1SCC(=O)OCC(=O)N1CC(=O)Nc2ccccc21 | 0.86%
COC(=O)/C(=C1\Oc2ccc(C(C)(C)C)cc2S1)C(F)(F)F | 13.2%
COc1cccc(-c2cc(NC(C)=O)c3ncc(-c4cccc(C(C)=O)c4)n3c2)c1 | 8.07%
CC(C)Cc1nc(N2CCOCC2)c(C#N)c2c1CCC2 | 8.79%
N#Cc1c(-c2cccs2)nc(SCC(=O)c2ccc(Br)cc2)[nH]c1=O | 39.6% (active)
COc1ccc(C(=O)N2CCCCC2c2cc(C(=O)Nc3ccc(F)c(Cl)c3)no2)cc1 (stereo unspecified) | 16.2%
CCN(CCCNC(=O)C1CCN(S(=O)(=O)c2cnc[nH]2)CC1)c1ccccc1 | 17.3%
Cc1ccc(NC(=O)CCNC(=O)c2ccc([N+](=O)[O-])cc2)cc1S(=O)(=O)N1CCOCC1 | -2.86%
O=C(COC(=O)[C@H](Cc1ccccc1)NC(=O)c1cccs1)Nc1cc(F)ccc1F | 31.4% (active)
CCOC(=O)C1(C)CCCN(C(=O)c2ccc(F)c(Cl)c2)C1 (stereo unspecified) | -0.84%
Cc1cccc(CS(=O)(=O)c2ncc(Cl)c(C(=O)Nc3ccc(F)cc3)n2)c1 | 12.4%
CN(CCC#N)c1ncnc2scc(-c3ccccc3)c12 | -6.59%

SMILES | inhibition
CC(=O)Nc1ccc(C=Cc2ccc([N+](=O)[O-])cc2)cc1 | 1.16%
C=Cn1c(C(=O)O)ccc1-c1ccc(OC)cc1 | 28.8% (active)
Cc1ccc(S(=O)(=O)N(C)CC(=O)OCC(=O)N2CC(=O)Nc3ccccc32)cc1 | 33.9% (active)
CC(=O)Nc1cccc(-c2cc(NC(C)=O)c3ncc(-c4ccccc4)n3c2)c1 | 9.96%
COc1ccc(-c2ccc3c(c2)C2CC3CCN2CCC#N)cc1 (stereo unspecified) | 8.84%
Cc1c(Cl)cccc1NC(=O)NCc1ccc(C)n1C | 5.07%
O=C(CN1CCCSc2ccccc21)N1CCN(S(=O)(=O)c2cccc(F)c2)CC1 | 5.01%
Cc1ccc(SC(CC(=O)c2ccc(C(C)(C)C)cc2)C(=O)O)cc1 (stereo unspecified) | 31.2% (active)
Cc1nc2ccccc2c(=O)n1NC(=O)c1ccc(Cl)c([N+](=O)[O-])c1 | 49% (active)
O=C(CSc1nc2ccccc2c(=O)[nH]1)Nc1nc(-c2ccc(Br)cc2)cs1 | 10%
COc1cccc(NC(=O)c2nn(-c3ccc(OC)cc3OC)c(=O)c3ccccc23)c1 | -1.09%
CCOC(=O)C(C)n1cnc2scc(-c3ccc(C)c(C)c3)c2c1=O (stereo unspecified) | 1.47%
COc1ccc(Oc2c(Cl)cnn(-c3ccccc3)c2=O)cc1 | 54.6% (active)
COc1ccc(Cc2cc(-c3ccc(F)cc3)n[nH]c2=O)cc1 | 9.23%
Cc1ccc(NC(=O)C(C)OC(=O)C2CC3CCCC(C2)C3=O)cc1S(=O)(=O)N1CCOCC1 (stereo unspecified) | -1.35%
COc1ccc(S(=O)(=O)N2CCOC2CNC(=O)C(=O)NCc2ccc(F)cc2)cc1 (stereo unspecified) | 5.37%
Cc1ccc(S(=O)(=O)NC(C(=O)N2CCOCCOCCOCCOCC2)c2ccccc2)cc1 (stereo unspecified) | -0.07%
O=C(NCC1CCCO1)c1ccc(S(=O)(=O)Nc2ccc(F)cc2)cc1 (stereo unspecified) | 1.8%
COC(=O)COc1ccc2c(=O)c(Oc3ccccc3Br)coc2c1 | 11%
NC1=NC2(CCCCC2)N(c2ccc(F)cc2F)C(N)=N1 | 1.15%
Cn1c(=O)c2c(nc(N3CCCCCC3)n2CC(O)COc2ccc(Cl)cc2)n(C)c1=O (stereo unspecified) | 19.6%

SMILES | inhibition
CN(c1ccccc1)S(=O)(=O)c1ccc(NC(=O)COc2ccccc2)cc1 | -6.55%
O=C(N/C(=C\c1ccc(O)cc1)C(=O)N1CCCCC1)c1ccccc1 | 2.84%
CCCC(C(=O)n1nc(C)cc1C)C(NS(=O)(=O)c1ccc(C)cc1)c1ccccc1 (stereo unspecified) | 34.4% (active)
Cc1cc(=O)n2nc(N3CCCC(C(=O)N4CCN(C)CC4)C3)sc2n1 (stereo unspecified) | 0.44%
CCn1c2ccccc2c2cc(NC(=O)C/C(C)=N/NC(=O)c3ccccc3N)ccc21 | 28.8% (active)
CC/C(Cc1ccccc1)=N/NC(=O)CCn1nnc2ccccc21 | 9.16%
CCOC(=O)COc1nc(C)cc(C(F)(F)F)c1C#N | -2.8%
O=[N+]([O-])/C=C/c1ccc2c(ccn2Cc2ccccc2)c1 | 46.2% (active)
S=C(Cc1ccc(Cl)cc1)N1CCOCC1 | 2.15%
Cn1cccc1C(=O)OCC(=O)c1ccc(Br)s1 | 4.25%
OC(CN1C2=NCCCN2c2ccccc21)c1ccc(Br)cc1 (stereo unspecified) | -7.35%
O=C(CCNC(=O)C1CCN(S(=O)(=O)c2ccccc2)CC1)NC1CC1 | 8.45%
FC(F)Oc1ccccc1NC(=S)Nc1cccc(Cl)c1Cl | 0.43%
CCOc1ccc(S(=O)(=O)NCc2ccc3c(c2)OCO3)cc1C | 3.78%
Cc1csc(CN(C)C(=O)CC2C(=O)NCCN2CC(C)(C)C)n1 (stereo unspecified) | 4.33%
C[C@H]([C@@H](O)[C@@H](O)[C@@H](C)C(C)(C)C)[C@H]1CC[C@H]2C3CC[C@H]4C[C@H](OS(=O)(=O)O)[C@@H](OS(=O)(=O)O)C[C@]4(C)[C@H]3CC[C@]12C (stereo partly specified) | 9.52%
CC(CC(=O)C1C(C)C=CCC1(C)C)NNC(N)=O (stereo unspecified) | 0.06%
Cc1cc(=O)c2ccc(NC(=O)c3ccccc3)cc2[nH]1 | 0.31%
COC(=O)[C@H](C)[C@H]1C[C@]1(C)[C@H](NC(=O)OCc1ccccc1)c1ccccc1 | 5.83%
